Results reported in ChEMBL document CHEMBL3792331, “Identification and synthesis of potent and selective pyridyl-isoxazole based agonists of sphingosine-1-phosphate 1 (S1P1)” (Bioorg Med Chem Lett, 2016).

Columns and labels:
[1] = Plasma concentration Lewis rat at 1 mg/kg, po after 24 hrs; assay type: ADME, organism-based
Outline: (§1)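 Lewis rats given 1.0 mg/kg orally as solution or suspension in vehicle. Plasma drug concentration measured in blood drawn at 4 h and 24 h; 4 h/24 h ratio taken from these values.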

Plasma = experiment: Ratio of plasma concentration Lewis rat at 1 mg/kg, po after 4 hrs to plasma concentration Lewis rat at 1 mg/kg, po after 24 hrs; assay type: ADME, organism-based; conditions: in vivo; outline: as §1
[2] = biological target: Sphingosine 1-phosphate receptor 1 (Homo sapiens, UniProt P21453); experiment: Agonist activity at human S1P1 receptor expressed in CHO cell membranes assessed as stimulation of [35S]GTPgamma binding incubated for 45 mins by liquid scintillation counting method
Outline: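 Membranes from S1P1/CHO cells (S1P1) or EDG3-Ga15-bla HEK293T cells (S1P3), final protein […], with 3-fold compound dilutions. Buffer: 20 mM HEPES pH 7.5, 10 mM MgCl2, 150 mM NaCl, 1 mM EGTA, 1 mM DTT, GDP, 0.1% fatty acid free BSA, saponin. [35S]GTP 0.2 nM final. Room temperature, 45 min. Filtered, washed with water, dried 60 °C. EC50 taken at 50% of each compound's Ymax.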

Rattus norvegicus [3] = experiment: Reduction in circulating lymphocytes in Lewis rat at 1 mg/kg, po after 24 hrs; assay type: functional
Outline: (§2)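 Healthy Lewis rats dosed orally with test article as solution or suspension in vehicle, or vehicle alone. Blood drawn at 4 h and 24 h. Circulating lymphocyte percentage measured by hematology analyzer, expressed as reduction versus the vehicle group. Group average, n = 3–4.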

[4] = Plasma concentration Lewis rat at 1 mg/kg, po after 4 hrs; assay type: ADME, organism-based; outline: as §1
[5] = Selectivity index, ratio of EC50 for agonist activity at human S1P3 receptor expressed in EDG3-Ga15-bla HEK293T cell membranes to EC50 for agonist activity at human S1P1 receptor expressed in CHO cell membranes; assay type: cell-based
Outline: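 S1P3/S1P1 ratio of GTPγ[35S] EC50s. Membranes from EDG3-Ga15-bla HEK293T (S1P3) or S1P1/CHO cells, […], 0.2 nM final [35S]GTP. HEPES pH 7.5 buffer with MgCl2, NaCl, EGTA, DTT, GDP, BSA and saponin. 45 min at room temperature, filtration read-out. Each EC50 taken at 50% of the compound's own Ymax.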

Rattus norvegicus [6] = experiment: Reduction in circulating lymphocytes in Lewis rat at 1 mg/kg, po after 4 hrs; assay type: functional; outline: as §2

Sphingosine 1-phosphate receptor 1, sequence (P21453 whole entry): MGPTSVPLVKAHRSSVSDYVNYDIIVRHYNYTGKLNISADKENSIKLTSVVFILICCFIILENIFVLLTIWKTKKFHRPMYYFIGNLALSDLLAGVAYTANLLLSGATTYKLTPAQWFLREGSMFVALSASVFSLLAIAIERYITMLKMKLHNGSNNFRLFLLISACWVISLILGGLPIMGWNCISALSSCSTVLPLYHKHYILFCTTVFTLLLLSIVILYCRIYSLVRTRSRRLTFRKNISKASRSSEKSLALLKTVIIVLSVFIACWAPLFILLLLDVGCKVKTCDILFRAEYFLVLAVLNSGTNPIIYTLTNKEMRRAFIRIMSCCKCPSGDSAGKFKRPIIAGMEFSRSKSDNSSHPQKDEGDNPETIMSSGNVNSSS

## CCc1c(-c2nc(-c3ccc(CN4CC(C(=O)O)C4)cc3)no2)noc1-c1ccccn1
[1]
  concentration at 24 h: 64 nM
Plasma
  Ratio: 15
[2]
  EC50: 3.4 nM
Rattus norvegicus [3]
  inhibition in vivo at 1 mg/kg: 58%
[4]
  concentration at 4 h: 972 nM
[5]
  Ratio EC50: 550
Rattus norvegicus [6]
  inhibition in vivo at 1 mg/kg: 84%
